Source: ChEMBL document CHEMBL3826928, “Incorporation of Phosphonate into Benzonaphthyridine Toll-like Receptor 7 Agonists for Adsorption to Aluminum Hydroxide” (J Med Chem, 2016)

Key:
[1] = biological target: T1, Toll-like receptor 7 (Mus musculus) (UniProt P58681); test: Agonist activity at TLR7 in Balb/c mouse splenocytes assessed as induction of IL-6 secretion in supernatant after 18 hrs relative to resiquimod; type: cell-based
T1 sequence (whole entry): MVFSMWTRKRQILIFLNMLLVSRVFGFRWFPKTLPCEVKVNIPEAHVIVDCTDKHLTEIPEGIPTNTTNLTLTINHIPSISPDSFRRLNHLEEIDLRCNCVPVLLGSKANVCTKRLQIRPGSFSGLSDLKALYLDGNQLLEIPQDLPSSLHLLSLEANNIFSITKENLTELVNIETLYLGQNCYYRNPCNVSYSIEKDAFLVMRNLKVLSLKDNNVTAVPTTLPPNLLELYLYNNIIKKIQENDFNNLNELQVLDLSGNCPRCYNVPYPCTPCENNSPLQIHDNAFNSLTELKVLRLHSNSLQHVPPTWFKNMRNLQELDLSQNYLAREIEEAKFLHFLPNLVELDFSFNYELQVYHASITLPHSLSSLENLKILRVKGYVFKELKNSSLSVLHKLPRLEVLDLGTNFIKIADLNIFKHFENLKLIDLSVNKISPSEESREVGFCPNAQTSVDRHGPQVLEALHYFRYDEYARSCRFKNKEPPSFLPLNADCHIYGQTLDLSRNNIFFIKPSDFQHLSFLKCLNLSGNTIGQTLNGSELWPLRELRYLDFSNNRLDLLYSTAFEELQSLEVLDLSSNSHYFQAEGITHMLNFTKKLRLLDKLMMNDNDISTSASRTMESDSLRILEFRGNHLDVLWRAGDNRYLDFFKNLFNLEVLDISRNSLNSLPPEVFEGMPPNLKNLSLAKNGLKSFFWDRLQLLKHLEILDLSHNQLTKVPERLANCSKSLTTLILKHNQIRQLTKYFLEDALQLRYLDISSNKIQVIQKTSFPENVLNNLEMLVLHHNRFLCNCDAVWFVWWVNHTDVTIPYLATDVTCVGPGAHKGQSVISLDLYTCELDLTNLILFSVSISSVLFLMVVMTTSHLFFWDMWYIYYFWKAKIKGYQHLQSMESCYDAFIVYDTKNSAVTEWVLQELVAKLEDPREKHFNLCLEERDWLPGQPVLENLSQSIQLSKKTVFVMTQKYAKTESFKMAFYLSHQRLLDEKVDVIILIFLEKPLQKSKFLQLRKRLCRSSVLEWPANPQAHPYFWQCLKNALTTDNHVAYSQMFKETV
In short: (§1)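 Spleens from female BALB/c mice (6−10 weeks), single-cell suspension, RBC lysis; 5 × 10⁵ splenocytes per well in RPMI 1640 with 10% FCS, 2-ME. Compounds as sodium salts (1 equiv NaOH) from 10 mM water stocks, 3-fold 10-point dilutions from 30 μM.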

Toll-like receptor 7 [2] = biological target: T2, Toll-like receptor 7 (Homo sapiens, UniProt Q9NYK1); test: Agonist activity at TLR7 in human PBMC assessed as induction of IL-6 secretion in supernatant after 18 hrs; conditions: read-out: EC50
T2 sequence (Q9NYK1 whole entry): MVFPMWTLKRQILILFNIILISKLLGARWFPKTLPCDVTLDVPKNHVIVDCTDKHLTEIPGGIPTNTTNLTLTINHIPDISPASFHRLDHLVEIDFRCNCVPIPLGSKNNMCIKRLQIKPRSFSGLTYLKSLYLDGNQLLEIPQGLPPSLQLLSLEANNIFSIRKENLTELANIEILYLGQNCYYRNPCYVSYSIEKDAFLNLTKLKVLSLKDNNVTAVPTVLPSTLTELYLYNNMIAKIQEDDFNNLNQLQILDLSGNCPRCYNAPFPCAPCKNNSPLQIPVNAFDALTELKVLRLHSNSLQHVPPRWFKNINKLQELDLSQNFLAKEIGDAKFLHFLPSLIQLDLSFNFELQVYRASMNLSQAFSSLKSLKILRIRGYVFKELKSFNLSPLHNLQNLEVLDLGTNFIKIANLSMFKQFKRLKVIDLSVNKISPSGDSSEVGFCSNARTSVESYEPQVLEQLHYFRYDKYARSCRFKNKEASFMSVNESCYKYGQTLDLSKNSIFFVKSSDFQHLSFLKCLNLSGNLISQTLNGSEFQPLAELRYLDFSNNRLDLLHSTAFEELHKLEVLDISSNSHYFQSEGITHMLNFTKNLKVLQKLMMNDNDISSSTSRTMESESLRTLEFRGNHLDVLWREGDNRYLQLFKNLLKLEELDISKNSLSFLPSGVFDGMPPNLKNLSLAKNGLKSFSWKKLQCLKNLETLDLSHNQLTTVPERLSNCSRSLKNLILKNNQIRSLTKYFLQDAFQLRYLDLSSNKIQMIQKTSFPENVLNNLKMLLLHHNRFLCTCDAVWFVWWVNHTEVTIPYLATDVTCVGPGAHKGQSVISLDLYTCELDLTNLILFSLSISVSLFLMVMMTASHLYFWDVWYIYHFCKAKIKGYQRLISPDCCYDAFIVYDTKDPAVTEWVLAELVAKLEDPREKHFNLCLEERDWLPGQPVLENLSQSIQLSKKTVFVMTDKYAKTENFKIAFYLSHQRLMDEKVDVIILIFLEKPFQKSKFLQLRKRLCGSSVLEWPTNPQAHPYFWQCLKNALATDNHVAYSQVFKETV
In short: (§2)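 Isolated human PBMCs washed in PBS, resuspended in RPMI1640 with 10% heat-inactivated FBS, pyruvate, HEPES, at 1 × 10⁶ cells/mL. Compounds as in-situ sodium salts from 10 mM aqueous stocks, 3-fold 10-point dilutions from 30 μM.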

[3] = Adsorption on alum in pH 6.5 histidine buffer assessed as compound adsorbed at 1 mg/ml incubated for 1 hr in presence of inorganic phosphate by LC-MS analysis; type: physicochemical; conditions: pH 6.5, 1 h
[4] = biological target: T3, Toll-like receptor 7 (Homo sapiens) (UniProt Q9NYK1); test: Agonist activity at TLR7 in human PBMC assessed as induction of IL-6 secretion in supernatant after 18 hrs relative to resiquimod; type: cell-based; in short: as §2
T3 sequence (whole entry): T2 sequence (Q9NYK1 whole entry)

Toll-like receptor 7 [5] = biological target: T4, Toll-like receptor 7 (Mus musculus, UniProt P58681); test: Agonist activity at TLR7 in Balb/c mouse splenocytes assessed as induction of IL-6 secretion in supernatant after 18 hrs; type: cell-based; in short: as §1
T4 sequence (P58681 whole entry): T1 sequence (whole entry)

SMILES | %max [1] | EC50 (Toll-like receptor 7 [2]) | Activity [3] | %max [4] | EC50 (Toll-like receptor 7 [5])
Cc1ccc2c(c1)nc(N)c1ncc(CCc3ccc(OCCOCCOCCC(F)(F)P(=O)(O)O)cc3C)cc12 | 100% | 0.98 µM | Not Active | 36% | 0.81 µM
Cc1cc(OCCCC(F)(F)P(=O)(O)O)ccc1CCc1cnc2c(N)nc3cc(CCC(=O)O)ccc3c2c1 | 74% | 0.36 µM | Not Active | 35% | 2.4 µM
Cc1ccc2c(c1)nc(N)c1ncc(CCc3ccc(OCCCP(=O)(O)O)cc3C)cc12 | 98% | 30 µM |  |  | 1.1 µM
Cc1cc(OCCOCCOCCP(=O)(O)O)ccc1CCc1cnc2c(N)nc3cc(CCC(=O)O)ccc3c2c1 | 140% | 0.49 µM | Not Active | 58% | 0.19 µM
Cc1cc(OCCOCCOCCC(F)(F)P(=O)(O)O)ccc1CCc1cnc2c(N)nc3cc(CCC(=O)O)ccc3c2c1 | 80% | 2.1 µM | Not Active | 35% | 1.2 µM
